Data reported in ChEMBL document CHEMBL2375264, “Potent naphthoquinones against antimony-sensitive and -resistant Leishmania parasites: synthesis of novel α- and nor-α-lapachone-based 1,2,3-triazoles by copper-catalyzed azide-alkyne cycloaddition” (Eur J Med Chem, 2013).
pIC50: −log10 of the molar value.

How the values were obtained:
[1] = Selectivity index, ratio of CC50 for Swiss mouse peritoneal macrophages to IC50 for antimony-resistant Leishmania amazonensis MHOM/BR/1989/BA199 promastigote; format: functional
How it was run: (§1)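 SI = CC50/IC50. CC50 comes from Swiss mouse peritoneal macrophages, harvested by lavage with cold RPMI-1640 lacking FBS. Cells seeded at 4.0 × 10⁶/mL, allowed to adhere 1 h, then washed free of non-adherent cells. Viability read by MTT (5 mg/mL stock, 4 h).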

[2] = Selectivity index, ratio of CC50 for Swiss mouse peritoneal macrophages to IC50 for antimony-sensitive Leishmania amazonensis MHOM/BR/1989/BA199 promastigote; format: functional
How it was run: (§2)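 SI = CC50 / IC50. CC50 is from Swiss mouse peritoneal macrophages, read by MTT after lavage and 1 h adherence. […] Promastigotes grown in α-MEM with 10% heat-inactivated FBS, hemin and biopterin, pH 7.0, 25 °C. DMSO ≤0.2% final. Triplicate.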

[3] = Selectivity index, ratio of CC50 for Swiss mouse peritoneal macrophages to IC50 for antimony-resistant Leishmania infantum MCAN/BR/2002/BH400 promastigote; format: functional; how it was run: as §1
[4] = Selectivity index, ratio of CC50 for Swiss mouse peritoneal macrophages to IC50 for antimony-sensitive Leishmania infantum MCAN/BR/2002/BH400 promastigote; format: functional; how it was run: as §2
[5] = Cytotoxicity against Swiss mouse peritoneal macrophages after 24 hrs by MTT assay; format: cell-based, Peritoneal macrophage cell
How it was run: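 Macrophages from peritoneal lavage of Swiss mice with cold FBS-free RPMI-1640. Cells seeded at 4.0 × 10⁶/mL, adhered 1 h, non-adherent cells washed off. Compounds were DMSO stocks diluted in medium over a concentration range, final DMSO ≤0.2%. Viability read by MTT (5 mg/mL solution, 4 h further incubation). CC50 taken as the 50% cytotoxic concentration.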

[6] = tested on: Leishmania amazonensis; test: Antileishmanial activity against antimony-resistant Leishmania amazonensis MHOM/BR/1989/BA199 promastigote infected in Swiss mouse peritoneal macrophages after 72 hrs; format: functional, organism-based; conditions: MHOM/BR/1989/BA199, 72 h
How it was run: (§3)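 Promastigotes of Sb(III)-sensitive and -resistant lines (resistant to Sb(III) up to 2700), maintained at 25 °C, pH 7.0, in α-MEM with 10% heat-inactivated FBS, kanamycin, ampicillin, L-glutamine, hemin and biopterin. Drugs dissolved in DMSO, diluted in α-MEM across a concentration range, final DMSO ≤0.2%.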

[7] = tested on: Leishmania amazonensis; test: Antileishmanial activity against antimony-sensitive Leishmania amazonensis MHOM/BR/1989/BA199 promastigote infected in Swiss mouse peritoneal macrophages after 72 hrs; format: functional, organism-based; conditions: MHOM/BR/1989/BA199, 72 h; how it was run: as §3
[8] = tested on: Leishmania infantum; test: Antileishmanial activity against antimony-resistant Leishmania infantum MCAN/BR/2002/BH400 promastigote infected in Swiss mouse peritoneal macrophages after 72 hrs; format: functional, organism-based; conditions: MCAN/BR/2002/BH400, 72 h; how it was run: as §3
[9] = tested on: Leishmania infantum; test: Antileishmanial activity against antimony-sensitive Leishmania infantum MCAN/BR/2002/BH400 promastigote infected in Swiss mouse peritoneal macrophages after 72 hrs; format: functional, organism-based; conditions: MCAN/BR/2002/BH400, 72 h; how it was run: as §3
[10] = tested on: Leishmania amazonensis; test: Ratio of potassium antimonyl tartrate IC50 to compound IC50 for antimony-sensitive Leishmania amazonensis MHOM/BR/1989/BA199 promastigote infected in Swiss mouse peritoneal macrophages; format: functional
[11] = tested on: Leishmania infantum; test: Ratio of potassium antimonyl tartrate IC50 to compound IC50 for antimony-sensitive Leishmania infantum MCAN/BR/2002/BH400 promastigote infected in Swiss mouse peritoneal macrophages; format: functional

Question: What does the source list for `CCCCCc1cn(C2C3=C(OC2(C)C)C(=O)c2ccccc2C3=O)nn1` (centres undefined)?
Answer: Ratio CC50/IC50 [1]: 14; Ratio CC50/IC50 [2]: 7.29; Ratio CC50/IC50 [3]: 14; Ratio CC50/IC50 [4]: 15.02; CC50 at 24 h [5]: 16 µM; pIC50 [6]: 5.94; pIC50 [7]: 5.66; pIC50 [8]: 5.94; pIC50 [9]: 5.98

Question: With `CCC(C)(O)c1cn(C2C3=C(OC2(C)C)C(=O)c2ccccc2C3=O)nn1` (centres undefined) as the compound, how does the “Ratio CC50/IC50” value [1] read?
Answer: 0.66

Question: What about the “Ratio CC50/IC50” value [2] of the same compound?
Answer: 0.99

Question: What about the “Ratio CC50/IC50” value [3] of the same compound?
Answer: 0.7

Question: And the “Ratio CC50/IC50” value [4]?
Answer: 12.36

Question: What about the CC50 at 24 h [5] of the same compound?
Answer: 17.9 µM

Question: What about the pIC50 [6] of the same compound?
Answer: 4.57

Question: And the pIC50 [7]?
Answer: 4.74

Question: What about the pIC50 [8] of the same compound?
Answer: 4.60

Question: And the pIC50 [9]?
Answer: 5.84

Question: With `CC(C)(O)c1cn(C2C3=C(OC2(C)C)C(=O)c2ccccc2C3=O)nn1` (centres undefined) as the compound, how does the “Ratio CC50/IC50” value [1] read?
Answer: 2.71

Question: And the “Ratio CC50/IC50” value [2]?
Answer: 1.39

Question: What about the “Ratio CC50/IC50” value [3] of the same compound?
Answer: 15.01

Question: And the “Ratio CC50/IC50” value [4]?
Answer: 12.78

Question: And the CC50 at 24 h [5]?
Answer: 19.8 µM

Question: What about the pIC50 [6] of the same compound?
Answer: 5.14

Question: What about the pIC50 [7] of the same compound?
Answer: 4.85

Question: And the pIC50 [8]?
Answer: 5.88

Question: What about the pIC50 [9] of the same compound?
Answer: 5.81

Question: Which results are given for `CC1(C)OC2=C(C(=O)c3ccccc3C2=O)C1n1cc(C2CCCCC2)nn1` (centres undefined)?
Answer: Ratio CC50/IC50 [1]: 13.47; Ratio CC50/IC50 [2]: 5.35; Ratio CC50/IC50 [3]: 10.51; Ratio CC50/IC50 [4]: 10.23; CC50 at 24 h [5]: 18.7 µM; pIC50 [6]: 5.86; pIC50 [7]: 5.46; pIC50 [8]: 5.75; pIC50 [9]: 5.74

Question: What does the source list for `CC(C)=CC1=C(O)C(=O)c2ccccc2C1=O`?
Answer: Ratio CC50/IC50 [2]: <0.15; Ratio CC50/IC50 [4]: <0.15; CC50 at 24 h [5]: 14.6 µM; pIC50 [6]: < 4.00; pIC50 [7]: < 4.00; pIC50 [8]: < 4.00; pIC50 [9]: < 4.00

Question: What does the source list for `CC1(C)OC2=C(C(=O)C(=O)c3ccccc32)C1n1cc(-c2ccccc2)nn1` (centres undefined)?
Answer: Ratio IC50 [10]: 23; Ratio IC50 [11]: 15.5; Ratio CC50/IC50 [1]: 3.32; Ratio CC50/IC50 [2]: 3.08; Ratio CC50/IC50 [3]: 3.29; Ratio CC50/IC50 [4]: 3.42; CC50 at 24 h [5]: 3.42 µM; pIC50 [6]: 5.99; pIC50 [7]: 5.95; pIC50 [8]: 5.98; pIC50 [9]: 6.00

Question: Which “Ratio CC50/IC50” value [1] does the source give for `CC1(C)CC2=C(O1)C(=O)c1ccccc1C2=O` here?
Answer: 0.5

Question: And the “Ratio CC50/IC50” value [2]?
Answer: 0.28

Question: And the “Ratio CC50/IC50” value [3]?
Answer: 0.6

Question: And the “Ratio CC50/IC50” value [4]?
Answer: 0.5

Question: What about the CC50 at 24 h [5] of the same compound?
Answer: 0.77 µM

Question: What about the pIC50 [6] of the same compound?
Answer: 5.81

Question: What about the pIC50 [7] of the same compound?
Answer: 5.57

Question: And the pIC50 [8]?
Answer: 5.89

Question: What about the pIC50 [9] of the same compound?
Answer: 5.81

Question: For `CC1(C)CCC2=C(O1)C(=O)c1ccccc1C2=O` [ALPHA-LAPACHONE], which “Ratio CC50/IC50” value [1] is on record?
Answer: 0.25

Question: What about the “Ratio CC50/IC50” value [2] of the same compound?
Answer: 0.24

Question: And the “Ratio CC50/IC50” value [3]?
Answer: 0.65

Question: What about the “Ratio CC50/IC50” value [4] of the same compound?
Answer: 0.27

Question: What about the CC50 at 24 h [5] of the same compound?
Answer: 3.8 µM

Question: What about the pIC50 [6] of the same compound?
Answer: 4.82

Question: What about the pIC50 [7] of the same compound?
Answer: 4.79

Question: What about the pIC50 [8] of the same compound?
Answer: 5.23

Question: What about the pIC50 [9] of the same compound?
Answer: 4.86

Question: With `CC(C)=CCC1=C(O)C(=O)c2ccccc2C1=O` [LAPACHOL] as the compound, how does the “Ratio CC50/IC50” value [1] read?
Answer: 0.94

Question: And the “Ratio CC50/IC50” value [2]?
Answer: 0.58

Question: What about the “Ratio CC50/IC50” value [3] of the same compound?
Answer: 0.59

Question: What about the “Ratio CC50/IC50” value [4] of the same compound?
Answer: 1.71

Question: And the CC50 at 24 h [5]?
Answer: 59.3 µM

Question: And the pIC50 [6]?
Answer: 4.20

Question: And the pIC50 [7]?
Answer: 3.99

Question: And the pIC50 [8]?
Answer: 4.00

Question: What about the pIC50 [9] of the same compound?
Answer: 4.46

Question: What does the source list for `CC1(C)CCC2=C(O1)c1ccccc1C(=O)C2=O` [LAPACHONE]?
Answer: Ratio CC50/IC50 [1]: 0.57; Ratio CC50/IC50 [2]: 0.27; Ratio CC50/IC50 [3]: 0.7; Ratio CC50/IC50 [4]: 1.14; CC50 at 24 h [5]: 0.79 µM; pIC50 [6]: 5.86; pIC50 [7]: 5.54; pIC50 [8]: 5.95; pIC50 [9]: 6.17

Question: For `CC1(C)CC2=C(O1)c1ccccc1C(=O)C2=O` [NOR-BETA-LAPACHONE], which “Ratio CC50/IC50” value [1] is on record?
Answer: 0.97

Question: And the “Ratio CC50/IC50” value [2]?
Answer: 0.62

Question: What about the “Ratio CC50/IC50” value [3] of the same compound?
Answer: 0.97

Question: What about the “Ratio CC50/IC50” value [4] of the same compound?
Answer: 1.36

Question: What about the CC50 at 24 h [5] of the same compound?
Answer: 1.55 µM

Question: What about the pIC50 [6] of the same compound?
Answer: 5.80

Question: What about the pIC50 [7] of the same compound?
Answer: 5.61

Question: What about the pIC50 [8] of the same compound?
Answer: 5.80

Question: What about the pIC50 [9] of the same compound?
Answer: 5.94
